Laboratory results from ChEMBL document CHEMBL1142637, “New caryophyllene derivatives from Betula litwinowii” (2000).
Values after ≈ are worked out from the molar mass of the structure shown.

What was measured:
Format in all cases: functional
Pseudomonas aeruginosa = experiment: Antibacterial activity against Pseudomonas aeruginosa after 24 hrs
Outline: (§1)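 Broth microdilution MIC. Compound stock in DMSO, serially diluted 1000 to 0.97 μg/mL in sterile distilled water. Bacteria were freshly grown in double-strength Mueller-Hinton broth and adjusted to 108 CFU/mL. Equal volumes of dilution and suspension were mixed. Sterile water well served as growth control, and dilutions without organism as negative control. After 37 °C for 24 h, MIC was read as the first well without turbidity.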

Akanthomyces muscarius = experiment: Antifungal activity against Cephalosporium ophidicola at 200 ug/mL after 7 to 10 days by agar tube dilution technique
Outline: (§2)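 Agar tube dilution against plant pathogenic fungi. Compound in DMSO was mixed into molten SDA to a final 200 μg/mL and solidified as slants at room temperature. Slants were inoculated with 4×4 mm plugs cut from 1-week cultures and incubated 7–10 days at 29 °C. Linear growth (mm) was measured, and % inhibition was calculated against a DMSO-only medium control. Ketoconazole served as the reference drug.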

Staphylococcus aureus = experiment: Antibacterial activity against Staphylococcus aureus after 24 hrs; outline: as §1
Escherichia coli = experiment: Antibacterial activity against Escherichia coli after 24 hrs; outline: as §1
Fusarium solani = experiment: Antifungal activity against Fusarium solani at 200 ug/mL after 7 to 10 days by agar tube dilution technique relative to ketoconazole; outline: as §2
Bacillus cereus = experiment: Antibacterial activity against Bacillus cereus after 24 hrs; outline: as §1
Ceratobasidium cereale = experiment: Antifungal activity against Rhizoctonia cerealis at 200 ug/mL after 7 to 10 days by agar tube dilution technique; outline: as §2
Micrococcus luteus = experiment: Antibacterial activity against Micrococcus luteus after 24 hrs; outline: as §1
Drechslera = experiment: Antifungal activity against Drechslera sorokinianse at 200 ug/mL after 7 to 10 days by agar tube dilution technique relative to ketoconazole; outline: as §2
Nakaseomyces glabratus = experiment: Antifungal activity against Candida glabrata after 24 hrs
Outline: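 Broth microdilution: pure compound stock in DMSO, serially diluted from 1000 to 0.97 μg/mL in sterile distilled water. Each dilution was mixed with an equal volume of standardized C. glabrata suspension in yeast medium. Sterile water served as growth control, and dilutions without organism as negative control. After 24 h at 37 °C, MIC was read as the first well without turbidity.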

MIC (Pseudomonas aeruginosa) | MIC (Staphylococcus aureus) | MIC (Escherichia coli) | MIC (Bacillus cereus) | MIC (Micrococcus luteus) | SMILES | inhibition at 200 µg/mL (Akanthomyces muscarius) | inhibition at 200 µg/mL (Fusarium solani) | inhibition at 200 µg/mL (Ceratobasidium cereale) | inhibition at 200 µg/mL (Drechslera) | MIC (Nakaseomyces glabratus)
250 µg/mL (≈ 1120 µM) | 250 µg/mL (≈ 1120 µM) | 250 µg/mL (≈ 1120 µM) | 125 µg/mL (≈ 562 µM) | 250 µg/mL (≈ 1120 µM) | C=C1CCC[C@H](CO)CC[C@@H]2[C@@H]1CC2(C)C | 100% | 59% | 100% | 75% | 125 µg/mL (≈ 562 µM)
62.5 µg/mL (≈ 193 µM) | 7.81 µg/mL (≈ 24.2 µM) | 250 µg/mL (≈ 774 µM) | 125 µg/mL (≈ 387 µM) | 125 µg/mL (≈ 387 µM) | O=C(N[C@H](CO)[C@H](O)c1ccc([N+](=O)[O-])cc1)C(Cl)Cl [CHLORAMPHENICOL] |  |  |  |  | 
 |  |  |  |  | CC(=O)N1CCN(c2ccc(OCC3COC(Cn4ccnc4)(c4ccc(Cl)cc4Cl)O3)cc2)CC1 (stereo unspecified) [KETOCONAZOLE] |  |  |  |  | 62.5 µg/mL (≈ 118 µM)
